Activity calls are given as the source filed them. The rule behind the calls is not given here.
Key:
[1] = target: Cannabinoid receptor 1 (Homo sapiens, UniProt P21554); assay: Displacement of [3H]CP55940 from human CB1 expressed in CHOK1 cell membranes
[2] = target: Cannabinoid receptor 2 (Homo sapiens, UniProt P34972); assay: Displacement of [3H]CP55940 from human CB2 expressed in CHOK1 cell membranes
[3] = tested on: Mus musculus; assay: Suppression of CP55940-induced hypothermia in C57BL/6 mouse assessed as reduction in body temperature at 30 mg/kg, po administered via gavage pretreated for 30 mins followed by CP55940 addition measured at regular interval up to 4 hrs; assay type: ADME, organism-based; conditions: in vivo
Outline: (§1)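 Female C57BL6 mice, acclimated 2 weeks, given test agent or vehicle by oral gavage; after 30 min, CP55940 0.56 mg/kg ip in corn oil. Rectal temperature recorded at regular intervals up to 4 h. Six animals per group; means and standard deviations; two-way ANOVA versus vehicle.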

[4] = species on record: Homo sapiens; assay: Selectivity ratio of Ki for human CB2 to Ki for human CB1
Outline: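 Displacement of [3H]CP55940 binding to membranes from CHO cells overexpressing human CB1 or human CB2. Ki was determined at each receptor, and the ratio was taken as Ki(hCB2)/Ki(hCB1). Values are averages of three to six measurements.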

[5] = Drug uptake in C57BL/6 mouse brain at 5 mg/kg, po after 0.6 to 24 hrs by LC-MS method; assay type: ADME, organism-based; conditions: in vivo
[6] = tested on: Mus musculus; assay: Anti-hepatic steatosis activity in alcohol-induced hepatic steatosis C57BL/6 mouse model assessed as reduction in hepatic lipid accumulation at 1.25 mg/kg, po bid administered via gavage treated for 2 weeks by oil red o-staining based histopathological assay; assay type: functional, organism-based
Outline: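 Female C57BL6 mice on Lieber-DeCarli liquid diet; ethanol raised progressively 1 to 5% (v/v) over 15 days, then 4 further weeks; pair-fed controls on control diet. Drug suspended in 0.5% sodium carboxymethylcellulose, 1% NMP, 0.3% Tween 80, given 1.25 mg/kg twice daily by gavage for last 2 weeks. Liver sections (10 μm, OCT) stained with Oil Red O; droplets counted in six grids per image; n = 6 per group; ANOVA.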

[7] = Aqueous kinetic solubility of the compound in 10 mM phosphate buffer at pH 1.6 after 90 mins by LC/MS analysis; assay type: physicochemical; conditions: read-out: Kinetic_solubility
Outline: (§2)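 10 mM DMSO stocks diluted into 10 mM phosphate buffer (final DMSO 1%), shaken 90 min at room temperature, filtered through 0.4 μm plates. Filtrate concentration quantified by LC/MS against a six-point standard curve. Mean of three determinations.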

[8] = Aqueous kinetic solubility of the compound in 10 mM phosphate buffer at pH 7.4 after 90 mins by LC/MS analysis; assay type: physicochemical; conditions: read-out: Kinetic_solubility; outline: as §2
[9] = Drug uptake in alcohol-induced hepatic steatosis C57BL/6 mouse model brain at 1.25 mg/kg, po bid administered via gavage treated for 2 weeks measured at 16 hrs post last dose by LC-MS method; assay type: ADME, organism-based; conditions: in vivo
[10] = Drug uptake in C57BL/6 mouse brain at 1.25 mg/kg, po bid administered via gavage treated for 7 days measured at 0.5 to 24 hrs post last dose; assay type: ADME, organism-based; conditions: in vivo
[11] = tested on: Mus musculus; assay: Suppression of CP55940-induced hypothermia in C57BL/6 mouse assessed as reduction in body temperature at 10 mg/kg, po administered via gavage pretreated for 30 mins followed by CP55940 addition measured at regular interval up to 4 hrs; assay type: ADME, organism-based; conditions: in vivo; outline: as §1

Sequence of Cannabinoid receptor 1 (P21554 whole entry): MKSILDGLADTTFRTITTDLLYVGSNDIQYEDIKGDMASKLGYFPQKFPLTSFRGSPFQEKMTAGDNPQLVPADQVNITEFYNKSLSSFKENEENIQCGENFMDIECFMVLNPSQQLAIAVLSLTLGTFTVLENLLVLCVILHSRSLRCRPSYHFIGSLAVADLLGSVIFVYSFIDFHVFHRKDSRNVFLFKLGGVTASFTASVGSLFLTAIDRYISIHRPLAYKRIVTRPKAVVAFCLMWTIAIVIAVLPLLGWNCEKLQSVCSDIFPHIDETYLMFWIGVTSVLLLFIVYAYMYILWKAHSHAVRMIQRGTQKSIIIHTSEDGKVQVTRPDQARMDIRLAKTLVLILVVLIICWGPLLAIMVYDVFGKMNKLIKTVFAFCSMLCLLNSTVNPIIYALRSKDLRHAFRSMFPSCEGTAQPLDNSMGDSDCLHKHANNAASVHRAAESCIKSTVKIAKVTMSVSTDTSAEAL
Sequence of Cannabinoid receptor 2 (P34972 whole entry): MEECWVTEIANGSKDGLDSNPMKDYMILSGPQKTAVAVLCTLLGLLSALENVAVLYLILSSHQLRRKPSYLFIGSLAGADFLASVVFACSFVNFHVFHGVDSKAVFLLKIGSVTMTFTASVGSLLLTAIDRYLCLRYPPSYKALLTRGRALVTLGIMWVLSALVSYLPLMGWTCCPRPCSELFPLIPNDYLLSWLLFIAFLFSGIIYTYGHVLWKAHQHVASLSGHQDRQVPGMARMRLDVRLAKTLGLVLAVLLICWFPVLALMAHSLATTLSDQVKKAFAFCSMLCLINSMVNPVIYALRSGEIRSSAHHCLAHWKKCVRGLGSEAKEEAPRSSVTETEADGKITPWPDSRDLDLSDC

For `COc1ccccc1N1CCN(c2ncnc3c2nc(-c2ccccc2Cl)n3-c2ccc(Cl)cc2)CC1`, the Ki [1] was 2 nM and the Ki [2] was 5000 nM.
Work on `N#Cc1ccccc1N1CCN(c2ncnc3c2nc(-c2ccccc2Cl)n3-c2ccc(Cl)cc2)CC1` yielded a Ki [2] of over 10000 nM.
Molecule `Cc1ccccc1CN1CCN(c2ncnc3c2nc(-c2ccccc2Cl)n3-c2ccc(Cl)cc2)CC1` has a Ki [2] of 4600 nM.
Molecule `Clc1ccc(-n2c(-c3ccccc3Cl)nc3c(N4CCN(c5ccccc5)CC4)ncnc32)cc1` has a Ki [2] of over 10000 nM.
Molecule `Cc1ccc(CN2CCN(c3ncnc4c3nc(-c3ccccc3Cl)n4-c3ccc(Cl)cc3)CC2)cc1` has a Ki [2] of over 10000 nM.
With `COc1ccc(CN2CCN(c3ncnc4c3nc(-c3ccccc3Cl)n4-c3ccc(Cl)cc3)CC2)cc1` the Ki [2] was over 10000 nM.
For `CCNC1(C(N)=O)CCN(c2ncnc3c2nc(-c2ccccc2Cl)n3-c2ccc(Cl)cc2)CC1` [OTENABANT], the Activity [3] was “Toxic”.
With `Clc1ccc(-n2c(-c3ccccc3Cl)nc3c(N4CCN(CCc5ccncc5)CC4)ncnc32)cc1` the Ki [1] was 12 nM, the Ki [2] was 630 nM and the Ratio Ki [4] was 52.
Molecule `FC(F)(F)Oc1ccccc1CN1CCN(c2ncnc3c2nc(-c2ccccc2Cl)n3-c2ccc(Cl)cc2)CC1` has a Ki [2] of over 10000 nM.
With `Cc1c(C(=O)NN2CCCCC2)nn(-c2ccc(Cl)cc2Cl)c1-c1ccc(Cl)cc1` [RIMONABANT] the Drug uptake [5] was “Active”.
`COc1ccc(N2CCN(c3ncnc4c3nc(-c3ccccc3Cl)n4-c3ccc(Cl)cc3)CC2)cc1` showed a Ki [2] of over 10000 nM.
In the case of `N#CC(c1ccccc1)N1CCN(c2ncnc3c2nc(-c2ccccc2Cl)n3-c2ccc(Cl)cc2)CC1` (stereo not given), the Ki [1] is reported as 7 nM, the Ki [2] is reported as 460 nM and the Ratio Ki [4] is reported as 66.
`N#Cc1ccc(N2CCN(c3ncnc4c3nc(-c3ccccc3Cl)n4-c3ccc(Cl)cc3)CC2)cc1` showed a Ki [2] of over 10000 nM.
Molecule `Clc1ccc(-n2c(-c3ccccc3Cl)nc3c(N4CCN(Cc5ccccc5)CC4)ncnc32)cc1` has a Ki [1] of 4 nM, a Ki [2] of 430 nM and a Ratio Ki [4] of 110.
Molecule `Oc1cccc(N2CCN(c3ncnc4c3nc(-c3ccccc3Cl)n4-c3ccc(Cl)cc3)CC2)c1` has a Ki [1] of 25 nM and a Ki [2] of over 10000 nM.
`Clc1ccc(CN2CCN(c3ncnc4c3nc(-c3ccccc3Cl)n4-c3ccc(Cl)cc3)CC2)cc1` gave a Ki [2] of over 10000 nM.
For `Clc1ccc(-n2c(-c3ccccc3Cl)nc3c(N4CCN(Cc5ccccc5Cl)CC4)ncnc32)cc1`, the Activity [6] was “Active”, the solubility kinetic at […] [7] was over 200 µM and the solubility kinetic at […] [8] was under 0.4 µM. For the same molecule, the Drug uptake [9] was “Not Active”, the Drug uptake [10] was “Not Active” and the Activity [11] was “Non-Toxic”.

— ChEMBL document CHEMBL4219244, “Blocking Alcoholic Steatosis in Mice with a Peripherally Restricted Purine Antagonist of the Type 1 Cannabinoid Receptor” (J Med Chem, 2018)
